Assay results reported in ChEMBL document CHEMBL4396885, “Thioether-based 2-aminobenzamide derivatives: Novel HDAC inhibitors with potent in vitro and in vivo antitumor activity” (Eur J Med Chem, 2019).

Legend:
A549 [1] = experiment: Antiproliferative activity against human A549 cells assessed as growth inhibition at 2 uM after 72 hrs by CCK-8 assay relative to control; assay type: functional; details: A549, 72 h, read-out: GI
A549 [2] = experiment: Cell cycle arrest in human A549 cells assessed as accumulation of cells at G0/G1 phase at 1 uM after 48 hrs by propidium iodide staining-based flow cytometry (reference value: 73.35%); assay type: functional
A549 [3] = experiment: Induction of apoptosis in human A549 cells assessed as necrotic cells at 0.5 uM after 48 hrs by Annexin V-FITC/propidium iodide staining based flow cytometry (reference value: 0.135%); assay type: functional
Method in brief: (§1)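 A549 seeded 4×10⁶ cells/well, dosed after 12 h with compound at various concentrations, harvested after 48 h. Resuspended in annexin-binding buffer, stained with Annexin V-FITC and propidium iodide for 15 min in the dark, analysed by flow cytometry; means of three separate experiments.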

SMMC-7721 [4] = experiment: Antiproliferative activity against human SMMC7721 cells assessed as decrease in cell viability after 72 hrs by CCK-8 assay; assay type: functional, cell-based; details: SMMC-7721, 72 h
Method in brief: (§2)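 Cells grown to 70–85% confluence (A375, A549, HCT116 in RPMI1640; HeLa, SMMC7721 in DMEM; 10% FBS, 37 °C, 5% CO2), seeded 4000/well, dosed after 12 h across a concentration range, incubated 72 h, then CCK-8 for 1 h; absorbance at 450 nm. IC50 as mean ± SD of three separate experiments.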

A549 [5] = experiment: Cell cycle arrest in human A549 cells assessed as accumulation of cells at S phase at 0.5 uM after 48 hrs by propidium iodide staining-based flow cytometry (reference value: 12.83%); assay type: functional
A549 [6] = experiment: Induction of apoptosis in human A549 cells assessed as early apoptotic cells at 2 uM after 48 hrs by Annexin V-FITC/propidium iodide staining based flow cytometry (reference value: 1.19%); assay type: functional; method in brief: as §1
A549 [7] = experiment: Cell cycle arrest in human A549 cells assessed as accumulation of cells at S phase at 2 uM after 48 hrs by propidium iodide staining-based flow cytometry (reference value: 12.83%); assay type: functional
A549 [8] = experiment: Induction of apoptosis in human A549 cells assessed as viable cells at 1 uM after 48 hrs by Annexin V-FITC/propidium iodide staining based flow cytometry (reference value: 98%); assay type: functional; details: A549, 48 h, read-out: Activity; method in brief: as §1
HCT-116 [9] = experiment: Antiproliferative activity against human HCT116 cells assessed as growth inhibition at 8 uM after 72 hrs by CCK-8 assay relative to control; assay type: functional; details: HCT-116, 72 h, read-out: GI
A549 [10] = experiment: Cell cycle arrest in human A549 cells assessed as accumulation of cells at G0/G1 phase at 2 uM after 48 hrs by propidium iodide staining-based flow cytometry (reference value: 73.35%); assay type: functional
A549 [11] = experiment: Induction of apoptosis in human A549 cells assessed as necrotic cells at 2 uM after 48 hrs by Annexin V-FITC/propidium iodide staining based flow cytometry (reference value: 0.135%); assay type: functional; method in brief: as §1
A549 [12] = experiment: Cell cycle arrest in human A549 cells assessed as accumulation of cells at S phase at 1 uM after 48 hrs by propidium iodide staining-based flow cytometry (reference value: 12.83%); assay type: functional
HeLa [13] = experiment: Antiproliferative activity against human HeLa cells assessed as decrease in cell viability after 72 hrs by CCK-8 assay; assay type: functional, cell-based; method in brief: as §2
SMMC-7721 [14] = experiment: Antiproliferative activity against human SMMC7721 cells assessed as growth inhibition at 2 uM after 72 hrs by CCK-8 assay relative to control; assay type: functional; details: SMMC-7721, 72 h, read-out: GI
A549 [15] = experiment: Induction of apoptosis in human A549 cells assessed as viable cells at 2 uM after 48 hrs by Annexin V-FITC/propidium iodide staining based flow cytometry (reference value: 98%); assay type: functional; details: A549, 48 h, read-out: Activity; method in brief: as §1
A549 [16] = experiment: Cell cycle arrest in human A549 cells assessed as accumulation of cells at G0/G1 phase at 0.5 uM after 48 hrs by propidium iodide staining-based flow cytometry (reference value: 73.35%); assay type: functional
A549 [17] = experiment: Antiproliferative activity against human A549 cells assessed as decrease in cell viability after 72 hrs by CCK-8 assay; assay type: functional, cell-based; details: A549, 72 h; method in brief: as §2
A-375 [18] = experiment: Antiproliferative activity against human A375 cells assessed as growth inhibition at 8 uM after 72 hrs by CCK-8 assay relative to control; assay type: functional; details: A-375, 72 h, read-out: GI
HCT-116 [19] = experiment: Antiproliferative activity against human HCT116 cells assessed as decrease in cell viability after 72 hrs by CCK-8 assay; assay type: functional, cell-based; details: HCT-116, 72 h; method in brief: as §2
A-375 [20] = experiment: Antiproliferative activity against human A375 cells assessed as decrease in cell viability after 72 hrs by CCK-8 assay; assay type: functional, cell-based; details: A-375, 72 h; method in brief: as §2
SMMC-7721 [21] = experiment: Antiproliferative activity against human SMMC7721 cells assessed as growth inhibition at 8 uM after 72 hrs by CCK-8 assay relative to control; assay type: functional; details: SMMC-7721, 72 h, read-out: GI
A549 [22] = experiment: Induction of apoptosis in human A549 cells assessed as late apoptotic cells at 0.5 uM after 48 hrs by Annexin V-FITC/propidium iodide staining based flow cytometry (reference value: 0.637%); assay type: functional; method in brief: as §1
HeLa [23] = experiment: Antiproliferative activity against human HeLa cells assessed as growth inhibition at 2 uM after 72 hrs by CCK-8 assay relative to control; assay type: functional; details: read-out: GI
A549 [24] = experiment: Cell cycle arrest in human A549 cells assessed as accumulation of cells at G2/M phase at 1 uM after 48 hrs by propidium iodide staining-based flow cytometry (reference value: 13.62%); assay type: functional
A-375 [25] = experiment: Antiproliferative activity against human A375 cells assessed as growth inhibition at 2 uM after 72 hrs by CCK-8 assay relative to control; assay type: functional; details: A-375, 72 h, read-out: GI
A549 [26] = experiment: Cell cycle arrest in human A549 cells assessed as accumulation of cells at G2/M phase at 0.5 uM after 48 hrs by propidium iodide staining-based flow cytometry (reference value: 13.62%); assay type: functional
A549 [27] = experiment: Induction of apoptosis in human A549 cells assessed as late apoptotic cells at 2 uM after 48 hrs by Annexin V-FITC/propidium iodide staining based flow cytometry (reference value: 0.637%); assay type: functional; method in brief: as §1
A549 [28] = experiment: Cell cycle arrest in human A549 cells assessed as accumulation of cells at G2/M phase at 2 uM after 48 hrs by propidium iodide staining-based flow cytometry (reference value: 13.62%); assay type: functional
HCT-116 [29] = experiment: Antiproliferative activity against human HCT116 cells assessed as growth inhibition at 2 uM after 72 hrs by CCK-8 assay relative to control; assay type: functional; details: HCT-116, 72 h, read-out: GI
A549 [30] = experiment: Antiproliferative activity against human A549 cells assessed as growth inhibition at 8 uM after 72 hrs by CCK-8 assay relative to control; assay type: functional; details: A549, 72 h, read-out: GI
A549 [31] = experiment: Induction of apoptosis in human A549 cells assessed as early apoptotic cells at 1 uM after 48 hrs by Annexin V-FITC/propidium iodide staining based flow cytometry (reference value: 1.19%); assay type: functional; method in brief: as §1
A549 [32] = experiment: Induction of apoptosis in human A549 cells assessed as early apoptotic cells at 0.5 uM after 48 hrs by Annexin V-FITC/propidium iodide staining based flow cytometry (reference value: 1.19%); assay type: functional; method in brief: as §1
A549 [33] = experiment: Induction of apoptosis in human A549 cells assessed as viable cells at 0.5 uM after 48 hrs by Annexin V-FITC/propidium iodide staining based flow cytometry (reference value: 98%); assay type: functional; details: A549, 48 h, read-out: Activity; method in brief: as §1
A549 [34] = experiment: Induction of apoptosis in human A549 cells assessed as necrotic cells at 1 uM after 48 hrs by Annexin V-FITC/propidium iodide staining based flow cytometry (reference value: 0.135%); assay type: functional; method in brief: as §1
A549 [35] = experiment: Induction of apoptosis in human A549 cells assessed as late apoptotic cells at 1 uM after 48 hrs by Annexin V-FITC/propidium iodide staining based flow cytometry (reference value: 0.637%); assay type: functional; method in brief: as §1
HeLa [36] = experiment: Antiproliferative activity against human HeLa cells assessed as growth inhibition at 8 uM after 72 hrs by CCK-8 assay relative to control; assay type: functional; details: read-out: GI
[37] = Toxicity against nude Balb/c mouse xenografted with human A549 cells assessed as no change in body weight at 25 mg/kg, ip administered twice per day for 21 days and measured every 3 days during compound dosing; assay type: organism-based; details: in vivo
Method in brief: (§3)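 Female BALB/c nude mice, 5–6 weeks, implanted s.c. in right axilla with 3×10⁶ A549 cells; randomized at ~95 mm³ tumor volume, 4 per group. Dosed ip 25 mg/kg twice daily for 21 days; vehicle controls got DMA & 5% Solutol HS-15 (5:95). Tumor size (V=length×width²/2) and body weight measured every 3 days; TGI from volume change relative to control.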

A549 [38] = experiment: Antitumor activity against human A549 cells xenografted in Balb/c nude mouse assessed as tumor growth inhibition at 25 mg/kg, ip administered twice per day for 21 days relative to control; assay type: functional; details: 504 h, read-out: TGI; method in brief: as §3

Compound | inhibition of growth at 2 µM (A549 [1]) [%] | Activity (A549 [2]) [%] | Activity (A549 [3]) [%] | IC50 (SMMC-7721 [4]) [µM] | Activity (A549 [5]) [%] | Activity (A549 [6]) [%] | Activity (A549 [7]) [%] | viability at 1 µM (A549 [8]) [%] | inhibition of growth at 8 µM (HCT-116 [9]) [%] | Activity (A549 [10]) [%] | Activity (A549 [11]) [%] | Activity (A549 [12]) [%] | IC50 (HeLa [13]) [µM] | inhibition of growth at 2 µM (SMMC-7721 [14]) [%] | viability at 2 µM (A549 [15]) [%] | Activity (A549 [16]) [%] | IC50 (A549 [17]) [µM] | inhibition of growth at 8 µM (A-375 [18]) [%] | IC50 (HCT-116 [19]) [µM] | IC50 (A-375 [20]) [µM] | also measured
Nc1ccc(F)cc1NC(=O)c1ccc(CNC(=O)/C=C/c2cccnc2)cc1 | 21.9 | 74.07 | 0.455 | 8.63 | 6.97 | 3.97 | 9.43 | 89 | 87.4 | 75.53 | 0.881 | 7.26 | 3.42 | 56.5 | 91 | 75.24 | 6.81 | 71.7 | 1.57 | 4.77 | inhibition of growth at 8 µM (SMMC-7721 [21]): 71.7%; Activity (A549 [22]): 0.898%; inhibition of growth at 2 µM (HeLa [23]): 20.6%; Activity (A549 [24]): 18.67%; inhibition of growth at 2 µM (A-375 [25]): 56.5%; Activity (A549 [26]): 17.79%; Activity (A549 [27]): 4.14%; Activity (A549 [28]): 15.04%; inhibition of growth at 2 µM (HCT-116 [29]): 61.1%; inhibition of growth at 8 µM (A549 [30]): 85.6%; Activity (A549 [31]): 1.01%; Activity (A549 [32]): 2.17%; viability at 0.5 µM (A549 [33]): 96.5%; Activity (A549 [34]): 4.71%; Activity (A549 [35]): 5.25%; inhibition of growth at 8 µM (HeLa [36]): 34.2%
CC(=O)Nc1ccc(C(=O)Nc2ccccc2N)cc1 [TACEDINALINE] | 23.5 | 75.86 | 4.6 | 14.1 | 7.64 | 3.68 | 7.37 | 89.7 | 44 | 77.38 | 3.15 | 6.73 | 13.4 | 23.5 | 83.3 | 76.99 | 16.4 | 46.4 | 6.39 | 9.64 | Activity [37]: Non-Toxic; inhibition in vivo at 25 mg/kg (A549 [38]): 46.8%; inhibition of growth at 8 µM (SMMC-7721 [21]): 29.1%; Activity (A549 [22]): 1.86%; inhibition of growth at 2 µM (HeLa [23]): 23.5%; Activity (A549 [24]): 17.41%; inhibition of growth at 2 µM (A-375 [25]): 12.8%; Activity (A549 [26]): 15.37%; Activity (A549 [27]): 9.92%; Activity (A549 [28]): 15.25%; inhibition of growth at 2 µM (HCT-116 [29]): 13%; inhibition of growth at 8 µM (A549 [30]): 29.1%; Activity (A549 [31]): 3.92%; Activity (A549 [32]): 1.17%; viability at 0.5 µM (A549 [33]): 92.4%; Activity (A549 [34]): 0.521%; Activity (A549 [35]): 5.87%; inhibition of growth at 8 µM (HeLa [36]): 29.1%
